Source: PubChem (Sanford-Burnham Center for Chemical Genomics)
The list is not random: actives were taken first. Their share in the collection is about 1.5%.
CXCR6 block = CXCR6 (human) receptor inhibition; O00574; CHO-K1 PathHunter CXCR6 beta-arrestin, luminescence; inhibition, % at 20 µM; actives 0.36% (n = 360,000); AID 602244; in the data active = inhibition above about 34%, passing the limit was not always enough;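 note: antagonist mode with CXCL16 agonist at 10 nM final; 0% = 10 nM CXCL16 with DMSO and 100% = unstimulated wells without agonist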
APJ antagonist = APJ receptor antagonism. P35414. CHO-K1 APJ beta-arrestin complementation, luminescence. inhibition, % at 20 µM. actives 0.32% (n = 330,000);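 active = inhibition above about 40% at 20 µM, limit read from the data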;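 note: cells challenged with 10 nM apelin-13 agonist together with compound; plate controls were apelin-13 plus DMSO wells for no effect and DMSO wells lacking apelin-13 for full effect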
EBI2 block = blocks human EBI2 receptor beta-arrestin signaling; EBI2 beta-arrestin recruitment, luminescence, 7a,25-OHC stimulated; AID 651636; actives 0.81% (n = 360,000); inhibition, % at 5 µM; P32249; in the data active = inhibition above about 38%;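 note: enzyme fragment complementation signal reports receptor beta-arrestin coupling in cells; 0% = agonist plus DMSO wells and 100% = wells without agonist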
Target sequence (P32249 whole entry, looked up, the tested form may be a part): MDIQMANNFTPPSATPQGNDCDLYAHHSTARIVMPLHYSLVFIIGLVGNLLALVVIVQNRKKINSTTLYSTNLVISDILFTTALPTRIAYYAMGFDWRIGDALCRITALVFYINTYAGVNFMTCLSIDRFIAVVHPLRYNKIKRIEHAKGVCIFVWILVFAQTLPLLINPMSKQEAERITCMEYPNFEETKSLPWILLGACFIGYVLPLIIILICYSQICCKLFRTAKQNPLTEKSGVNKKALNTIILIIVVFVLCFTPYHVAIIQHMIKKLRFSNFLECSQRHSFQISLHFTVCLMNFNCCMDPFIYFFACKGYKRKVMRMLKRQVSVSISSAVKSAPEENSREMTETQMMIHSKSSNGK
CCR6 antag = antagonists of human CCR6 receptor. actives 0.49% (n = 340,000). inhibition, % at 20 µM. CHO-K1 CCR6 PathHunter beta-arrestin, luminescence, CCL20-stimulated. P51684;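 active = compounds whose inhibition of the agonist-driven luminescence signal at 20 µM reaches about 50%, limit read from the data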;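 note: cells stimulated with CCL20 at 14 nM final; plate controls were DMSO with CCL20 for no effect and DMSO without agonist for full effect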
APJ agonist = APJ receptor agonism; actives 0.11% (n = 330,000); P35414; activation, % at 20 µM; CHO-K1 APJ PathHunter beta-arrestin, luminescence; 0% DMSO wells, 100% apelin;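 active = activation more than six SD over the plate average, tested at 20 µM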;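 note: 0% = DMSO alone and 100% = apelin-13 at 10 nM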
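Assay system – PathHunter CHO-K1 APJ (AGTRL-1) beta-arrestin reporter cells · Compound – one dose, 20 µM compound, 1% DMSO · Timing – compound 90 min 25 °C, reagent 1 h · Measured by – luminescence from split beta-galactosidase complementation, Galacton Star/Emerald II substrate · Measure – beta-arrestin recruitment to APJ as agonist activity, luminescent signal · Benchmarks – DMSO vs Apelin-13 10 nM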
EBI2 conf = confirmation of human EBI2 receptor antagonists. inhibition, % at 5 µM. EBI2 beta-arrestin luminescence, 7a,25-OHC antagonism. shares compounds with EBI2 block. actives 29% (n = 2,400). AID 651997;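 active = inhibition of at least 50%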
EBI2 agonist = EBI2 agonism counter-screen; shares compounds with EBI2 block; EBI2-expressing cells, agonist mode, luminescence, 60 min; 0% vehicle, 100% 7α,25-dihydroxycholesterol control; activation, % at 5 µM; 2,400 tested, under 10 active; AID 652000;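 active = activation of at least 50%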
bGal counter = inhibits E. coli beta-galactosidase, counter-screen for EBI2 antagonists. AID 652176. inhibition, % at 5 µM. purified beta-galactosidase, luminescent Galacton Star, 15 min. shares compounds with EBI2 block. actives 1% (n = 2,400);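 active = replicate-average signal at least 3 plate SD below neutral wells, shown as high inhibition, flagging enzyme-inhibiting false positives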;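 note: 0% = DMSO wells with enzyme and 100% = wells lacking enzyme; higher means stronger loss of beta-gal luminescence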
Active calls of the source: *; . = no result given.

SMILES | CXCR6 block | APJ antagonist | EBI2 block | CCR6 antag | APJ agonist | EBI2 conf | EBI2 agonist | bGal counter
OCC[C@@H]1C[C@H](O)[C@@H](O)[C@]2(OCCc3ccccc32)O1 | -8.6 | 23.0 | -2.2 | -0.7 | -5.0 | . | . | .
COc1cccc(CN(C)C(=O)Cc2c[nH]c3ccccc23)c1 | -7.0 | 9.3 | 51.2* | 4.2 | -4.2 | 39.8 | -1.1 | -3.3
CCN(CC)CCn1c(NC(=O)c2ccc(Cl)cc2)nc2ccccc21 | 7.3 | -4.2 | 6.3 | 7.5 | -3.9 | . | . | .
COc1cc2nc(CN3CCN(S(=O)(=O)c4cc(C)ccc4C)CC3)[nH]c(=O)c2cc1OC | 3.1 | 10.2 | 59.7* | 13.7 | -2.8 | 36.7 | 1.6 | 1.4
CCCC(=O)Nc1ccc(C(=O)/C=C/c2ccc(SC)cc2)cc1 | -3.5 | 2.6 | 43.5* | 4.1 | -0.3 | 38.2 | 0.0 | 6.0
COc1ccc(C(=O)CN2CC(C)SC2=Nc2ccc(Cl)cc2)cc1 (configuration not stated) | 0.0 | 17.9 | 44.1* | 24.2 | 0.1 | 27.1 | 0.1 | 5.0
CCOC(=O)C(=O)N(C)c1c(CC)nc2c(OCc3ccccc3C)cccn12 | 2.5 | . | 1.4 | . | . | . | . | .
CCOc1ccc(C(=O)NC(=S)Nc2ccc(N3CCCCC3)cc2)cc1[N+](=O)[O-] | -9.4 | 25.1 | 11.6 | 18.6 | -1.9 | . | . | .
Cc1c(Cl)cccc1NC(=O)CSc1ncnc2c1cnn2CCO | 4.1 | 3.0 | 0.0 | 15.0 | -2.3 | . | . | .
CC1(C(=O)NS(=O)(=O)c2ccccc2OC(F)(F)F)CCN1C(=O)c1ccco1 (configuration not stated) | -1.9 | . | 2.3 | . | . | . | . | .
Cc1cccc(C(=O)Nc2ccccc2SCC(=O)Nc2ccc(C)c(Cl)c2)c1 | -4.7 | 7.2 | 27.6 | -32.5 | -0.6 | . | . | .
CCOc1ccc(NC(=S)Nc2ccc(Br)cc2Cl)cc1 | 10.0 | -4.9 | 67.8* | 14.4 | -3.0 | 43.0 | 1.6 | -2.5
Clc1ccc(-c2ccccc2)cn1 | -5.7 | -0.2 | 0.8 | 0.3 | -1.4 | . | . | .
O=C(NCc1cc2ccccc2[nH]1)c1ccccc1F | -14.5 | -7.3 | -4.4 | -1.4 | 0.7 | . | . | .
O=C(CSc1ccc2nnc(-c3ccccn3)n2n1)Nc1ccccc1 | -12.0 | -5.7 | 55.4* | 0.0 | 6.8 | 28.4 | 0.4 | 0.9
CCOC(=O)C1(C)CCCN(C(=O)c2cccs2)C1 (configuration not stated) | -4.2 | . | -8.1 | . | . | . | . | .
CCCn1c(=S)[nH]c2cc(C(=O)N3CCN(c4ccc(F)cc4)CC3)ccc2c1=O | 0.1 | . | -2.3 | . | . | . | . | .
CCCCn1c(C23CC4CC(CC(C4)C2)C3)n[nH]c1=S | 3.8 | 13.4 | 9.7 | 11.0 | -0.4 | . | . | .
Cc1ccc2nc(-c3ccc(C#N)cc3)c(Cc3ccccc3C(F)(F)F)n2c1 | 15.3 | . | 46.7* | . | . | 13.3 | -1.0 | -9.0
COc1ccc(C(=O)NC23CC4CC(CC(C4)C2)C3)cc1 | 3.7 | -10.8 | -2.9 | 5.2 | -1.2 | . | . | .
COc1ccc2cc(C(=O)N3CCN(c4cccc(C)c4C)CC3)[nH]c2c1 | 6.3 | 5.7 | 84.5* | 9.0 | -0.6 | 56.7* | -1.1 | -14.9
CCOC(=O)C1CCN(C(=O)c2cc3cc(Cl)ccc3[nH]2)CC1 | -5.4 | 4.7 | 88.6* | 4.9 | -5.1 | 66.7* | 1.8 | 3.0
O=c1[nH]c(CN2CCN(S(=O)(=O)c3cccs3)CC2)nc2c(Br)cc(Br)cc12 | 7.8 | -17.5 | 54.2* | 16.3 | 2.7 | 21.6 | 0.2 | 5.2
COc1ccccc1NC(=O)N1CCCC(CNC(=O)c2ccccc2Cl)C1 (configuration not stated) | 6.0 | -24.0 | -5.5 | 2.7 | 1.0 | . | . | .
